STAT1 inh – STAT1 signaling inhibition; 200,000 compounds, 0.35% hits; AID 920; inhibition, % at 5.5 µM; NIH 3T3 STAT1-luciferase reporter, IFN-gamma, luminescence;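 active = inhibition above a set limit, the mean inhibition across all tested compounds plus 3 SD, cut at about 34% in these data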
STAT1 activator – activators of IFN-gamma induced STAT1 signaling; activation (% of control), % at 5.5 µM; 200,000 compounds, 2.6% hits; AID 932; NIH 3T3 STAT1-luciferase reporter, luminescence; 100% = IFN-gamma alone, no compound;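 active = activation above the screen-wide mean activation plus 3 SD, cut at about 130% in these data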
APP 5'UTR act – activates APP 5'UTR luciferase reporter; activation, % at 2 µM; 190,000 compounds, 1% hits; SH-SY5Y APP 5'UTR luciferase reporter, luminescence; zero percent = DMSO vehicle wells;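 active = activation above a set limit, based on mean plus 3 SD of controls, cut at about 140% in these data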
STAT3 act – STAT3 signaling activation; U3A cells, IL-6 STAT3-luciferase reporter, luminescence; 100% = signal with IL-6 EC80 alone; activation (% of control), % at 5.6 µM; 190,000 compounds, 0.91% hits;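 active = activation above the screen-wide mean of compound activation plus 3 SD, cut at about 130% in these data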
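Material: STAT3-luciferase reporter U3A cells; Probe or stimulus: IL-6 (33 ng/mL); Incubation: compound pre-incubation 1 h before IL-6, then 6 h stimulation at 37 °C; Technique: luminescence from STAT3-driven luciferase reporter; Evaluation: % activation versus median of IL-6-stimulated wells; Controls: IL-6-only high control.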
STAT3 blocker – reduces IL-6 driven STAT3 reporter signal; 190,000 compounds, 0.89% hits; AID 862; U3A cells, IL-6 STAT3-luciferase reporter, luminescence; host cell line lacks STAT1; inhibition, % at 5.5 µM;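 active = inhibition above the mean inhibition across all screened compounds plus 3 SD, cut at about 44% in these data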
NF-kB neuron act – raises NF-kB expression in human neuronal cells; NF-kB reporter expression; active compounds read high; fold change at 12.5 µM; 190,000 compounds, 1.6% hits; AID 1239; in the data active = fold change above about 3.3
Each line names hits and unclear results; the compound was inactive in the other large screens. Hits are enriched below; roughly 4.9% of the tested compounds scored in any of these assays.

Nc1nc(-c2nc3ccccc3[nH]2)cs1	STAT1 activator 140, APP 5'UTR act 140, NF-kB neuron act 4.3
CCCCCCSc1nsc(NC(=O)CCC)n1	none
O=C(c1ccco1)n1nc(-c2ccc(Cl)cc2)nc1NCc1ccco1	none
Cc1sc(NC(=O)c2cccs2)nc1-c1ccccc1	none
C=CCn1c(C)cc(C(=O)CSc2nc3ccccc3c(=O)[nH]2)c1C	STAT1 activator 134
O=C1NC(Cc2c[nH]c3ccccc23)C(=O)N1CCOc1ccccc1 (configuration not stated)	none
Cc1cc(/C=N/n2cnnc2)c(C)n1-c1ccc(OCc2ccc(Cl)cc2Cl)cc1	STAT1 inh 40, STAT3 blocker 61
Cc1ccc(-c2csc(NC(=O)/C=C/c3ccco3)c2C(=O)O)cc1	STAT1 activator 138
O=C(COC(=O)c1ccc(Br)o1)Nc1ccc(S(=O)(=O)N2CCCC2)cc1	none
Cn1cc([N+](=O)[O-])c(C(=O)Nc2ccc(C(=O)N3CCCCC3)cc2)n1	none
CCOC(=O)N=Nc1c2ccccc2c2nc3no[nH]c3nc12	STAT1 inh 89, STAT3 blocker 68
COCCn1c(C)cc(C(=O)COC(=O)c2ccc(NC(=O)CC#N)cc2)c1C	STAT1 activator 134, APP 5'UTR act 149
CCN(CC)c1ccc(C=Nc2ccc(N(C)C)cc2)c(O)c1	STAT1 activator 130
O=C(COc1ccccc1Cl)N1CCN(c2ccc([N+](=O)[O-])c(N3CCOCC3)c2)CC1	none
Cc1occc1C(=O)NN=C1C2CC3CC(C2)CC1C3	STAT1 activator 150, APP 5'UTR act 154
COc1cc(SC)ccc1C(=O)OCC(=O)NC1CC1	none
COc1ccc(NC(=O)C2=Cc3cccc(OC)c3OC2)cc1	none
O=C(CCSCCc1ccccn1)Nc1cccc([N+](=O)[O-])c1	none
O=C(CCc1nnc(C2CCCCC2)o1)N1CCCCC1CCn1cccn1 (configuration not stated)	none
CCc1ccc(-c2csc(-c3c[nH]c4ccccc34)n2)cc1	STAT1 activator 131.8
O=C(NCCc1ccccc1)c1noc2c1CCCCC2	STAT1 activator 140, NF-kB neuron act 3.8
CN(C)C=NC(=O)/C(C#N)=C/c1ccccc1	none
CCOc1ccccc1N1CC(O)=C(c2nc3ccccc3s2)C1=N	none
CC(C)(C)OC(=O)N1CCN(c2ccc(CNC(=O)c3ccc(Cl)cc3)cc2)CC1	none
COc1ccc(-c2noc(CN(C)Cc3ccc(C)o3)n2)cc1	none
CCOc1cccc(C(=O)Nc2nc(-c3ccc(S(=O)(=O)N4CCOCC4)cc3)cs2)c1	STAT1 inh 35
COc1ccc(-c2nc(-c3ccccn3)no2)cc1	STAT1 inh 96, STAT3 blocker 109
CN1CCN(c2cnn(-c3ccccc3)c(=O)c2Br)CC1	none
Nc1ccc(Nc2ccccc2N)cc1	none
CCOc1ccc2oc(=O)cc(C)c2c1	STAT1 activator 133
O=[N+]([O-])c1cccc2ccc(/C=C/c3ccc(F)cc3)nc12	STAT1 activator 133.3, STAT3 act 134.7
Nc1ccc2nc(-c3ccc(Cl)cc3)[nH]c2c1	NF-kB neuron act 8.5 (no result: STAT1 inh, STAT1 activator, STAT3 act, STAT3 blocker)
Cc1ccc2nc(-c3ccc(NC(=S)NC4CC(C)(C)NC(C)(C)C4)cc3)sc2c1	STAT1 activator 135, APP 5'UTR act 168
CC1CCN(C(=O)C2CC(c3ccc(F)cc3)=NO2)CC1 (configuration not stated)	STAT1 activator 129
COc1cc(/C=N/NS(=O)(=O)c2ccc(C)cc2)ccc1OCc1cccc(C(=O)O)c1	STAT1 inh 72, STAT3 blocker 47
N/C(=N\OC(=O)Cc1ccccc1)c1cccnc1	none
Cn1c(-c2ccccc2)cc2c3no[n+]([O-])c3ccc21	STAT1 activator 130
Nc1[nH]nc2nc(NCc3ccccc3)c3c(c12)CCN(Cc1ccccc1)C3	NF-kB neuron act 4.3
O=C(CNCc1cccc2ccccc12)Nc1ccccc1[N+](=O)[O-]	none
Cn1nnc2cc(C(=O)Nc3ccc(Cl)cc3)ccc21	STAT1 activator 132.2
COc1ccc(-c2ccc(=O)n(Cc3ccc([N+](=O)[O-])cc3)n2)cc1	STAT3 act 134
CN(C)S(=O)(=O)c1ccc(/C(O)=C2/C(=O)C(=O)N(Cc3cccnc3)C2c2cccs2)cc1 (configuration not stated)	none (no result: NF-kB neuron act)
